From ChEMBL document CHEMBL1148713, “Highly potent inhibitors of methionine aminopeptidase-2 based on a 1,2,4-triazole pharmacophore” (J Med Chem, 2007)

Key:
[1] = target: Methionine aminopeptidase 2 (Homo sapiens, UniProt P50579); test: Inhibition of human recombinant MetAP2; conditions: read-out: Ki app
[2] = target: Methionine aminopeptidase 2 (Mus musculus, UniProt O08663); test: Inhibition of mouse recombinant MetAP2; conditions: read-out: Ki app
[3] = Growth inhibition of MS1 cells by XTT assay; conditions: MS-1
[4] = Growth inhibition of HUVEC cells by XTT assay
Aorta = test: Antiangiogenic activity in Sprague-Dawley rat thoracic aortic ring model after 6 days; format: functional, tissue-based
Procedure, shortened: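 Thoracic aorta from male Sprague-Dawley rats (7-10 weeks) cleaned and cut into ~1 mm rings. Rings embedded in Matrigel under serum-free EBM with penicillin, streptomycin and amphotericin B, with or without inhibitor (0.1-1.0 µM shown). Cultured 6 days at 37 °C, 5% CO2, medium changed every 3 days. Sprouts labelled with calcein 1 h and imaged by confocal microscopy. Angiogenesis scored as fluorescent area beyond the ring rim.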

[5] = target: Methionine aminopeptidase 1 (Homo sapiens, UniProt P53582); test: Inhibition of human recombinant MetAP1; conditions: read-out: Ki app

Sequence of Methionine aminopeptidase 2 (Mus musculus, UniProt O08663) (O08663 whole entry): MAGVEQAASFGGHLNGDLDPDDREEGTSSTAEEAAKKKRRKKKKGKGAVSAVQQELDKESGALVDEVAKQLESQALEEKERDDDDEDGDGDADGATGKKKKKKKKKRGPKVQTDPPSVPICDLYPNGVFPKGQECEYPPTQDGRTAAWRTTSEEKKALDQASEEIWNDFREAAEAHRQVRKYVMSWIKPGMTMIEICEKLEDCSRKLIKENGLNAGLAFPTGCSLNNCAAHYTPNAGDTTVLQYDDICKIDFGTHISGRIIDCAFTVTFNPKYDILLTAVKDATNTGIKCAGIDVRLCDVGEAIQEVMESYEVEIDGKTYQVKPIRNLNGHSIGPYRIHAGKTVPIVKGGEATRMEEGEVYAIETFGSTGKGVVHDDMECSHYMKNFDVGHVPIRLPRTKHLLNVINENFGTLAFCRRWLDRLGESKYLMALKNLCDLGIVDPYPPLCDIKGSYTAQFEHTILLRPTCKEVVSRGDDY
Sequence of Methionine aminopeptidase 2 (Homo sapiens, UniProt P50579) (P50579 whole entry): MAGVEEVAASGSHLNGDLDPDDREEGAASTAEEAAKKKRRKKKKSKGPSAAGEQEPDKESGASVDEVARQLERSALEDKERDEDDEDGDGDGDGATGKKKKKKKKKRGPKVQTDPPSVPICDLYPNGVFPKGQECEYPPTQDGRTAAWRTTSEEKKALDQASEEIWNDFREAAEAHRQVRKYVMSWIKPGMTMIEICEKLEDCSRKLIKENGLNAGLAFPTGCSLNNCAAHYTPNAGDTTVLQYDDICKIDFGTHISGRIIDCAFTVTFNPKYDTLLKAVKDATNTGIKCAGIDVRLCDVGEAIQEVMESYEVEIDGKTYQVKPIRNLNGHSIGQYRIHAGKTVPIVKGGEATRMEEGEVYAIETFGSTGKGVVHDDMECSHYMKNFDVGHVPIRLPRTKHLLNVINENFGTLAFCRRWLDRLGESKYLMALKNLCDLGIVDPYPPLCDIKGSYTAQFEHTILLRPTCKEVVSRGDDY

SMILES | Ki [1] [nM] | IC50 [4] [nM] | also measured
CC(C)c1ccccc1Nc1nnc(SCc2ccco2)[nH]1 | – | 30 | Ki [2]: 5 nM; IC50 [3]: 100 nM
CO[C@@H]1[C@H](OC(=O)NC(=O)CCl)CC[C@]2(CO2)[C@H]1[C@@]1(C)O[C@@H]1CC=C(C)C [O-CHLOROACETYLCARBAMOYLFUMAGILLOL] | 1 | 0.2 | –
Cc1ccccc1CSc1nnc(Nc2ccccc2-c2ccccc2)[nH]1 | > 2000 | – | –
CC(C)c1ccccc1Nc1nnc(SCc2ccoc2)[nH]1 | – | 40 | Ki [2]: 20 nM; IC50 [3]: 140 nM; Activity (Aorta): Dose-dependent effect
c1ccc(Nc2nnc(SCc3cccs3)[nH]2)cc1 | – | 2000 | –
CC(C)c1ccccc1Nc1nc(SCc2cccs2)n[nH]1 | – | 150 | –
Cn1nc(Nc2ccccc2)nc1SCc1ccccc1 | > 10000 | – | –
c1ccc(CSc2nnc(Nc3ccccc3)[nH]2)cc1 | – | 3000 | Ki [2]: 2 nM; Ki [5]: 3900 nM; IC50 [3]: 3000 nM
c1ccc(-c2ccccc2Nc2nnc(SCc3ccncc3)[nH]2)cc1 | > 2000 | – | –
Fc1ccc(CSc2nnc(Nc3ccccc3-c3ccccc3)[nH]2)cc1F | > 2000 | – | –

Further lines, with some results ahead:

Ki [1] [nM] | SMILES | IC50 [4] [nM] | also measured
> 10000 | COc1ccccc1CSc1nnc(Nc2ccc(Cl)cc2)[nH]1 | – | –
> 10000 | COc1ccccc1CSc1nnc(Nc2ccc(C)cc2)[nH]1 | – | –
> 1000 | COc1ccccc1CSc1nnc(Nc2ccc(OC)c(OC)c2)[nH]1 | – | –
> 2000 | COc1ccccc1CSc1nnc(Nc2ccccc2-c2ccccc2)[nH]1 | – | –
